“And” between values parts separate entries of the source, which are not always exact repeats. Equal values may be shown once. Blank lines part the entries; values can stand above or below the compound they belong to.
Assays:
Rattus norvegicus [1] = experiment: The compound was tested for IL-1 generation on CMC-LPS air-pouch model at 12.5 mg/Kg by oral administration; format: functional, organism-based
Procedure, shortened: (§1)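 Rats got 10 mL subcutaneous dorsal air, then 6 mL sterile 2% (w/v) CMC-Na in saline into the pouch 24 h later, then 5 ng LPS in 0.5 mL saline 24 h after that. Compound given orally as a suspension in 0.5% methyl cellulose 2 h before LPS. Exudate collected 4 h after LPS. Extra- plus intracellular IL-1 measured by LAF assay against a human recombinant IL-1α curve. Percent inhibition versus control; five rats per group.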

Rattus norvegicus [2] = experiment: The compound was tested for IL-1 generation on CMC-LPS air-pouch model at 25 mg/Kg by oral administration; format: functional, organism-based; procedure, shortened: as §1
Rattus norvegicus [3] = experiment: % inhibition against arthritis on adjuvant-untreated paw in rats at 100 mg/Kg by oral administration; format: functional
Procedure, shortened: (§2)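 Adjuvant arthritis in rats; drug given orally once daily from the first day of adjuvant treatment. Swelling of the adjuvant-untreated paw measured by plethysmometer on day 15 after adjuvant; % inhibition versus control. Mean ± SEM of 6–10 animals; significance versus control.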

Rattus norvegicus [4] = experiment: % inhibition against arthritis on adjuvant-untreated paw in rats at 12.5 mg/Kg by oral administration; format: functional; procedure, shortened: as §2
Rattus norvegicus [5] = experiment: % inhibition against arthritis on adjuvant-untreated paw in rats at 25 mg/Kg by oral administration; format: functional; procedure, shortened: as §2
Rattus norvegicus [6] = experiment: % inhibition against arthritis on adjuvant-untreated paw in rats at 50 mg/Kg by oral administration; format: functional; procedure, shortened: as §2
Rattus norvegicus [7] = experiment: The compound was tested for PGE-2 generation on CMC-LPS air-pouch model at 100 mg/Kg by oral administration; format: functional, organism-based
Procedure, shortened: (§3)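 Rat dorsal air pouch: CMC-Na (2% w/v, 6 mL) injected 24 h after the air, LPS (5 ng) 24 h after that. Oral dosing as a suspension in 0.5% methyl cellulose 2 h before LPS. Exudate sampled 4 h post-LPS; PGE2 in the exudate supernatant measured by radioimmunoassay. Percent inhibition versus control; five animals per group.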

Rattus norvegicus [8] = experiment: The compound was tested for PGE-2 generation on CMC-LPS air-pouch model at 12.5 mg/Kg by oral administration; format: functional, organism-based; procedure, shortened: as §3
Rattus norvegicus [9] = experiment: The compound was tested for PGE-2 generation on CMC-LPS air-pouch model at 200 mg/Kg by oral administration; format: functional, organism-based; procedure, shortened: as §3
Rattus norvegicus [10] = experiment: The compound was tested for PGE-2 generation on CMC-LPS air-pouch model at 25 mg/Kg by oral administration; format: functional, organism-based; procedure, shortened: as §3
Rattus norvegicus [11] = experiment: The compound was tested for PGE-2 generation on CMC-LPS air-pouch model at 50 mg/Kg by oral administration; format: functional, organism-based; procedure, shortened: as §3
Rattus norvegicus [12] = experiment: In vivo percent inhibition of IL-1 generation in rat CMC-LPS air pouch model at 100 uM concentration (local administration); format: functional
Procedure, shortened: (§4)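 Rat air pouch: 10 mL air s.c. into the dorsum, 2% CMC-Na in saline 24 h later, then LPS 5 ng 24 h after CMC. Compound given locally in 5% EtOH-RPMI with 30% autologous serum, 100 μM final in exudate, at 30 min before and just before LPS. Exudate IL-1 (extra- plus intracellular) read by LAF at 4 h. n=5; % inhibition ± SEM.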

Rattus norvegicus [13] = experiment: Compound was evaluated in vivo for the percent inhibition of IL-1 generation in rat CMC-LPS air pouch model at 50 mg/Kg concentration (oral administration); format: functional
Procedure, shortened: (§5)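 Rat CMC-LPS air pouch: air s.c., 2% CMC-Na 24 h later, LPS 5 ng 24 h after that. Compound given orally in 0.5% methyl cellulose 2 h before LPS. Exudate collected at 4 h; IL-1 (extra- plus intracellular) read by LAF assay against a recombinant human IL-1α curve.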

Rattus norvegicus [14] = experiment: Inhibitory activity against Granuloma on CMC-LPS air-pouch model at 100 mg/Kg by oral administration; format: functional
Procedure, shortened: (§6)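 Rat CMC-LPS air pouch (air, 2% CMC-Na, then LPS 5 ng). Oral dosing in 0.5% methyl cellulose 2 h before LPS. Granuloma wet weight determined 5 days after LPS; % inhibition versus control, with an LPS-free group included.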

Rattus norvegicus [15] = experiment: Inhibitory activity against Granuloma on CMC-LPS air-pouch model at 12.5 mg/Kg by oral administration; format: functional; procedure, shortened: as §6
Rattus norvegicus [16] = experiment: Inhibitory activity against Granuloma on CMC-LPS air-pouch model at 200 mg/Kg by oral administration; format: functional; procedure, shortened: as §6
Rattus norvegicus [17] = experiment: Inhibitory activity against Granuloma on CMC-LPS air-pouch model at 25 mg/Kg by oral administration; format: functional; procedure, shortened: as §6
Rattus norvegicus [18] = experiment: Inhibitory activity against IL-1 on CMC-LPS air-pouch model at 100 mg/Kg by oral administration; format: functional; procedure, shortened: as §5
Rattus norvegicus [19] = experiment: Inhibitory activity against IL-1 on CMC-LPS air-pouch model at 12.5 mg/Kg by oral administration; format: functional; procedure, shortened: as §5
Rattus norvegicus [20] = experiment: Inhibitory activity against IL-1 on CMC-LPS air-pouch model at 200 mg/Kg by oral administration; format: functional; procedure, shortened: as §5
Rattus norvegicus [21] = experiment: Inhibitory activity against IL-1 on CMC-LPS air-pouch model at 25 mg/Kg by oral administration; format: functional; procedure, shortened: as §5
Rattus norvegicus [22] = experiment: Inhibitory activity against IL-1 on CMC-LPS air-pouch model at 50 mg/Kg by oral administration; format: functional; procedure, shortened: as §5
Rattus norvegicus [23] = experiment: Inhibitory activity against PGE-2 on CMC-LPS air-pouch model at 100 mg/Kg by oral administration; format: functional
Procedure, shortened: (§7)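 Rat CMC-LPS air pouch (air, 2% CMC-Na, then LPS 5 ng). Oral dosing in 0.5% methyl cellulose 2 h before LPS. PGE2 in the exudate supernatant collected 4 h after LPS, measured by radioimmunoassay.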

Rattus norvegicus [24] = experiment: Inhibitory activity against PGE-2 on CMC-LPS air-pouch model at 12.5 mg/Kg by oral administration; format: functional; procedure, shortened: as §7
Rattus norvegicus [25] = experiment: Inhibitory activity against PGE-2 on CMC-LPS air-pouch model at 200 mg/Kg by oral administration; format: functional; procedure, shortened: as §7
Rattus norvegicus [26] = experiment: Inhibitory activity against PGE-2 on CMC-LPS air-pouch model at 25 mg/Kg by oral administration; format: functional; procedure, shortened: as §7
Rattus norvegicus [27] = experiment: Inhibitory activity against PGE-2 on CMC-LPS air-pouch model at 50 mg/Kg by oral administration; format: functional; procedure, shortened: as §7
Rattus norvegicus [28] = experiment: Activity against arthritis on adjuvant-untreated paw in rats at 25 mg/Kg by oral administration; format: functional; procedure, shortened: as §2
Rattus norvegicus [29] = experiment: Activity against arthritis on adjuvant-untreated paw in rats at 50 mg/Kg by oral administration; format: functional; procedure, shortened: as §2
Rattus norvegicus [30] = experiment: Activity against arthritis on adjuvant-untreated paw in rats at 100 mg/Kg by oral administration; format: functional; procedure, shortened: as §2
Rattus norvegicus [31] = experiment: Activity against arthritis on adjuvant-untreated paw in rats at 12.5 mg/Kg by oral administration; format: functional; procedure, shortened: as §2
Rattus norvegicus [32] = experiment: The compound was tested for Granuloma generation on CMC-LPS air-pouch model at 25 mg/Kg by oral administration; format: functional; procedure, shortened: as §6
Rattus norvegicus [33] = experiment: The compound was tested for Granuloma generation on CMC-LPS air-pouch model at 50 mg/Kg by oral administration; format: functional; procedure, shortened: as §6
Rattus norvegicus [34] = experiment: The compound was tested for Granuloma generation on CMC-LPS air-pouch model at 100 mg/Kg by oral administration; format: functional; procedure, shortened: as §6
Rattus norvegicus [35] = experiment: The compound was tested for Granuloma generation on CMC-LPS air-pouch model at 12.5 mg/Kg by oral administration; format: functional; procedure, shortened: as §6
Rattus norvegicus [36] = experiment: The compound was tested for Granuloma generation on CMC-LPS air-pouch model at 200 mg/Kg by oral administration; format: functional; procedure, shortened: as §6
Rattus norvegicus [37] = experiment: Inhibitory activity against Granuloma on CMC-LPS air-pouch model at 50 mg/Kg by oral administration; format: functional; procedure, shortened: as §6
Homo sapiens = species: Homo sapiens; experiment: In vitro inhibitory activity against IL-1 generation by using human monocyte; format: functional
Procedure, shortened: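 Healthy-donor peripheral mononuclear cells, adhered 1.5 h in RPMI 1640 with 10% heat-inactivated autologous serum. Adherent monocytes then stimulated with LPS 1 μg/mL for 16–18 h in 1% autologous serum with 0.1% ethanol, ± drug. Extra- plus intracellular IL-1 read by LAF assay against a recombinant human IL-1β curve. IC50 by least squares; mean of ≥2 experiments.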

Rattus norvegicus [38] = species: Rattus norvegicus; experiment: In vitro inhibitory activity against IL-1 generation by using rat exudated macrophages; format: functional
Procedure, shortened: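 Fisher rat peritoneal exudate cells collected 4 days after i.p. 2.5% glycogen. Cells adhered 1.5 h at 37 °C in 1% normal rat serum. Adherent macrophages stimulated with LPS 1 ng/mL for 4 h ± compound. Intracellular IL-1 read by LAF assay against a recombinant human IL-1α curve. IC50 by least squares; mean of duplicates.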

Rattus norvegicus [39] = experiment: Compound was evaluated in vivo for the percent inhibition of IL-1 generation in rat CMC-LPS air pouch model at 100 uM concentration; format: functional; procedure, shortened: as §4

Compound: CCc1cccc2c(/C=C(/C)C(=O)O)cc(OC)c(O)c12
- Concentration (Rattus norvegicus [1]): 1290 U/mL
- Concentration (Rattus norvegicus [2]): 1030 U/mL
- inhibition in vivo at 100 mg/kg (Rattus norvegicus [3]): 51.4%
- inhibition in vivo at 12.5 mg/kg (Rattus norvegicus [4]): 20.1%
- inhibition in vivo at 25 mg/kg (Rattus norvegicus [5]): 34.1%
- inhibition in vivo at 50 mg/kg (Rattus norvegicus [6]): 38.8%
- Concentration (Rattus norvegicus [7]): 0.8 ng/mL
- Concentration (Rattus norvegicus [8]): 5.9 ng/mL
- Concentration (Rattus norvegicus [9]): 0.9 ng/mL
- Concentration (Rattus norvegicus [10]): 5.2 ng/mL
- Concentration (Rattus norvegicus [11]): 2.9 ng/mL
- Inhibition (Rattus norvegicus [12]): 94% and 91%
- inhibition in vivo at 50 mg/kg (Rattus norvegicus [13]): 65%
- inhibition in vivo at 100 mg/kg (Rattus norvegicus [14]): 76%
- inhibition in vivo at 12.5 mg/kg (Rattus norvegicus [15]): < 25%
- inhibition in vivo at 200 mg/kg (Rattus norvegicus [16]): 87%
- inhibition in vivo at 25 mg/kg (Rattus norvegicus [17]): 37%
- inhibition in vivo at 100 mg/kg (Rattus norvegicus [18]): 84%
- inhibition in vivo at 12.5 mg/kg (Rattus norvegicus [19]): < 25%
- inhibition in vivo at 200 mg/kg (Rattus norvegicus [20]): 91%
- inhibition in vivo at 25 mg/kg (Rattus norvegicus [21]): 40%
- inhibition in vivo at 50 mg/kg (Rattus norvegicus [22]): 65%
- inhibition in vivo at 100 mg/kg (Rattus norvegicus [23]): 91%
- inhibition in vivo at 12.5 mg/kg (Rattus norvegicus [24]): 35%
- inhibition in vivo at 200 mg/kg (Rattus norvegicus [25]): 90%
- inhibition in vivo at 25 mg/kg (Rattus norvegicus [26]): 43%
- inhibition in vivo at 50 mg/kg (Rattus norvegicus [27]): 68%
- Swelling (Rattus norvegicus [28]): 36.4%
- Swelling (Rattus norvegicus [29]): 33.8%
- Swelling (Rattus norvegicus [30]): 26.8%
- Swelling (Rattus norvegicus [31]): 44.1%
- Wet weight (Rattus norvegicus [32]): 1.61 g
- Wet weight (Rattus norvegicus [33]): 1.49 g
- Wet weight (Rattus norvegicus [34]): 1.25 g
- Wet weight (Rattus norvegicus [35]): 1.93 g
- Wet weight (Rattus norvegicus [36]): 1.16 g
- inhibition in vivo at 50 mg/kg (Rattus norvegicus [37]): 49%

- IC50 (Homo sapiens): 5.4 µM
- IC50 (Rattus norvegicus [38]): 6 µM
Compound: CCc1cccc2c(/C=C/C(=O)O)cc(Cl)c(O)c12
- Inhibition (Rattus norvegicus [39]): <25%

From ChEMBL document CHEMBL1126114, “A novel orally active inhibitor of IL-1 generation: synthesis and structure-activity relationships of 3-(4-hydroxy-1-naphthalenyl)-2-propenoic acid derivatives” (J Med Chem, 1992)
